Test results as given in ChEMBL document CHEMBL1921699, “Cucurbitane glucosides from the root of Machilus yaoshansis” (J Nat Prod, 2011).
Activity calls are given as the source filed them. The rule behind the calls is not given here.

Key:
Bel-7402 = test: Cytotoxicity against human Bel7402 cells after 96 hrs by MTT assay; assay type: functional, cell-based; conditions: Bel-7402, 96 h
Outline: (§1)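 Tested on a human tumour panel of A2780 (ovary), HCT-8 (colon), Bel-7402 (hepatoma), BGC-823 (stomach) and A549 (lung) lines. Camptothecin was the positive control.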

[1] = Cytotoxicity against human […] cells after 96 hrs by MTT assay; assay type: functional, cell-based; outline: as §1
HCT-8 = test: Cytotoxicity against human HCT8 cells after 96 hrs by MTT assay; assay type: functional, cell-based; conditions: HCT-8, 96 h; outline: as §1
[2] = system: Peritoneal macrophage cell; test: (§2) Antiinflammatory activity in C57BL6J mouse peritoneal macrophages assessed as inhibition of LPS-stimulated TNFalpha secretion at 10 uM after 24 hrs by MTT assay; assay type: functional, cell-based
A2780 = test: Cytotoxicity against human A2780 cells after 96 hrs by MTT assay; assay type: functional, cell-based; conditions: A2780, 96 h; outline: as §1
A549 = test: Cytotoxicity against human A549 cells after 96 hrs by MTT assay; assay type: functional, cell-based; conditions: A549, 96 h; outline: as §1
[3] = biological target: T1, Tyrosine-protein phosphatase non-receptor type 1 (Homo sapiens, UniProt P18031); test: Inhibition of GST-tagged human recombinant PTP1B assessed as dephosphorylation of para-nitrophenyl phosphate after 10 mins by spectrophotometric analysis
T1 sequence (P18031 whole entry): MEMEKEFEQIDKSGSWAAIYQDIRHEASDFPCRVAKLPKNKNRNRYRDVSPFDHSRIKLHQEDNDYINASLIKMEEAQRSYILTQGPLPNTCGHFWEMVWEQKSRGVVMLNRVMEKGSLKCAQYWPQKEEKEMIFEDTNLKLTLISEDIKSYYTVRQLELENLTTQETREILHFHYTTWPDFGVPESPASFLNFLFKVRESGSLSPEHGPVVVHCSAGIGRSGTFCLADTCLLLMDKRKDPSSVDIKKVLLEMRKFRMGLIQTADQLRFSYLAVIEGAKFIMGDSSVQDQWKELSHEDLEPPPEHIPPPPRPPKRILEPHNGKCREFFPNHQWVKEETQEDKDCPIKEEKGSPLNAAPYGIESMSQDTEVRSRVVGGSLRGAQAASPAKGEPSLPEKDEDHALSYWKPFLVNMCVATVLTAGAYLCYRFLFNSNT

[4] = as §2; assay type: functional, cell-based; conditions: Peritoneal macrophage cell

Row | IC50 [3] [µM] | Structure (SMILES) | IC50 (Bel-7402) [µM] | IC50 [1] [µM] | IC50 (HCT-8) [µM] | Activity [2] | IC50 (A2780) [µM] | IC50 (A549) [µM] | IC50 [4] [µM]
1 |  | CC(=O)OC(C)(C)/C=C/C(=O)[C@](C)(O)[C@H]1[C@H](O)C[C@@]2(C)[C@@H]3CC=C4[C@@H](C=C(O[C@@H]5O[C@H](CO)[C@@H](O)[C@H](O)[C@H]5O)C(=O)C4(C)C)[C@]3(C)C(=O)C[C@]12C | > 10 | 4.98 | > 10 | inactive | > 10 | 3.2 | 
2 | 4.26 | CC1(C)C(=O)C(O[C@@H]2O[C@H](CO)[C@@H](O)[C@H](O)[C@H]2O)=C[C@@H]2C1=CC[C@@H]1[C@@]2(C)C(=O)C[C@]2(C)[C@@H]([C@@](C)(O)C(=O)C[C@H]3NC(=O)OC3(C)C)[C@H](O)C[C@@]12C | > 10 | > 10 | > 10 | inactive | > 10 | > 10 | 
3 |  | CC(=O)C1=CC[C@@]2(C)[C@@H]3CC=C4[C@@H](C=C(O[C@@H]5O[C@H](CO)[C@@H](O)[C@H](O)[C@H]5O)C(=O)C4(C)C)[C@]3(C)C(=O)C[C@]12C | > 10 | > 10 | > 10 | inactive | > 10 | > 10 | 
4 |  | CO[C@@H](CC(=O)[C@](C)(O)[C@H]1[C@H](O)C[C@@]2(C)[C@@H]3CC=C4[C@@H](C=C(O)C(=O)C4(C)C)[C@]3(C)C(=O)C[C@]12C)C(C)(C)O | > 10 | > 10 | > 10 |  | > 10 | > 10 | > 10
5 |  | CC(=O)[C@H]1[C@H](O)C[C@@]2(C)[C@@H]3CC=C4[C@@H](C=C(O[C@@H]5O[C@H](CO)[C@@H](O)[C@H](O)[C@H]5O)C(=O)C4(C)C)[C@]3(C)C(=O)C[C@]12C [KHEKADAENGOSIDE K] | > 10 | > 10 | > 10 | inactive | > 10 | > 10 | 
6 |  | CO[C@@H](CC(=O)[C@](C)(O)[C@H]1[C@H](O)C[C@@]2(C)[C@@H]3CC=C4[C@@H](C=C(O[C@@H]5O[C@H](CO)[C@@H](O)[C@H](O)[C@H]5O)C(=O)C4(C)C)[C@]3(C)C(=O)C[C@]12C)C(C)(C)O | > 10 | > 10 | > 10 | inactive | > 10 | > 10 | 
7 |  | CC1(C)C(=O)C(O[C@@H]2O[C@H](CO)[C@@H](O)[C@H](O)[C@H]2O)=C[C@@H]2C1=CC[C@@H]1[C@@]2(C)C(=O)C[C@]2(C)[C@@H]([C@@](C)(O)C(=O)C[C@@H](O)C(C)(C)O)[C@H](O)C[C@@]12C | > 10 | > 10 | > 10 | inactive | > 10 | > 10 | 
8 | 8.63 | CC1(C)C[C@]2(O)O[C@@H]3C[C@@]4(C)[C@@H]5CC=C6[C@@H](C=C(O[C@@H]7O[C@H](CO)[C@@H](O)[C@H](O)[C@H]7O)C(=O)C6(C)C)[C@]5(C)C(=O)C[C@]4(C)[C@H]3[C@@](C)(O)[C@]2(O)O1 | > 10 | > 10 | > 10 | inactive | > 10 | > 10 | 
9 | 2.81 | CC1(C)C(=O)C(O[C@@H]2O[C@H](CO)[C@@H](O)[C@H](O)[C@H]2O)=C[C@@H]2C1=CC[C@@H]1[C@@]2(C)C(=O)C[C@]2(C)[C@@H]3[C@@H](C[C@@]12C)O[C@H](C(C)(C)O)CC(=O)[C@]3(C)O | > 10 | > 10 | > 10 | inactive | > 10 | > 10 | 
10 |  | CC(C)(O)/C=C/C(=O)[C@](C)(O)[C@H]1[C@H](O)C[C@@]2(C)[C@@H]3CC=C4[C@@H](C=C(O[C@@H]5O[C@H](CO)[C@@H](O)[C@H](O)[C@H]5O)C(=O)C4(C)C)[C@]3(C)C(=O)C[C@]12C | > 10 | > 10 | > 10 | inactive | > 10 | > 10 | 
11 |  | CC[C@@]1(O)C(=O)OCc2c1cc1n(c2=O)Cc2cc3ccccc3nc2-1 [CAMPTOTHECIN] | 0.26 | 0.26 | 0.26 |  | 0.26 | 0.26 | 
12 |  | CC1(C)C(=O)C(O)=C[C@@H]2C1=CC[C@@H]1[C@@]2(C)C(=O)C[C@]2(C)[C@@H]([C@@](C)(O)C(=O)C[C@@H](O)C(C)(C)O)[C@H](O)C[C@@]12C | > 10 | > 10 | > 10 | inactive | > 10 | > 10 | 
13 |  | CC1(C)C(=O)C(O)=C[C@@H]2C1=CC[C@@H]1[C@@]2(C)C(=O)C[C@]2(C)[C@@H]([C@@](C)(O)C(=O)C[C@H](O)C(C)(C)O)[C@H](O)C[C@@]12C | > 10 | > 10 | > 10 |  | > 10 | > 10 | > 10
14 |  | CC1(C)C(=O)C(O[C@@H]2O[C@H](CO)[C@@H](O)[C@H](O)[C@H]2O)=C[C@@H]2C1=CC[C@@H]1[C@@]2(C)C(=O)C[C@]2(C)[C@@H]([C@@](C)(O)C(=O)C[C@H](O)C(C)(C)O)[C@H](O)C[C@@]12C | > 10 | > 10 | > 10 | inactive | > 10 | > 10 | 
15 |  | C[C@H]1[C@H]2[C@@H](C[C@@]3(C)[C@@H]4CC=C5[C@@H](C=C(O[C@@H]6O[C@H](CO)[C@@H](O)[C@H](O)[C@H]6O)C(=O)C5(C)C)[C@]4(C)C(=O)C[C@]23C)O[C@@]2(O)CC(C)(C)O[C@@]12O | > 10 | > 10 | > 10 | inactive | > 10 | > 10 | 
16 |  | CC1(C)C(=O)C(O[C@@H]2O[C@H](CO)[C@@H](O)[C@H](O)[C@H]2O)=C[C@@H]2C1=CC[C@@H]1[C@@]2(C)C(=O)C[C@]2(C)[C@@H]([C@@]3(C)OC=CC3=O)[C@H](O)C[C@@]12C | > 10 | > 10 | > 10 | inactive | > 10 | > 10 | 
